Assay outcomes: PubChem, several laboratories
RanGTP-Impb inh: disruptors of Ran-importin-beta complex formation – biochemical, FRET, CFP-Ran, YFP-importin-beta, homogeneous, primary screen | cell-free CFP-Ran/YFP-importin-beta FRET ratio | 1.1% of 300,000 active | inhibition, % (no concentration beside the values);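 active = more than half of the replicate wells show a fall in the fluorescence ratio signal beyond about 16%, limit read from the data, passing the limit was not always enough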
Hck-Nef inh: blocks Nef-activated human Hck kinase | P08631 | Recombinant Hck-YEEI plus Nef, Z-Lyte FRET kinase assay | inhibition, % at 20 µM | 0.68% of 220,000 active | AID 463187;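 active = Hck-Nef kinase inhibition above about 50%, limit read from the data; inactive = inhibition below that limit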
Runt-SMMHC FRET: blocks binding of human RUNX1 Runt domain to CBFb-SMMHC; Q01196+Q13951; Cerulean-Runt/Venus-CBFb-SMMHC FRET ratio 530/480, 1 h; inhibition, % at 20 µM; 0.74% of 220,000 active; AID 1434;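 active = mean inhibition across duplicate retests at 20 µM reaching about 50%, limit read from the data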;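 also: inhibitors lower the FRET ratio by blocking Runt binding to CBFb-SMMHC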
Runt-CBFb FRET: Runt domain-CBFb interaction inhibition; AID 1496; Cerulean-Runt/Venus-CBFb FRET ratio 530/480, 1 h; inhibition, % at 20 µM; Q01196+Q13951; 0.46% of 220,000 active;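 active = inhibition over about 50% at 20 µM in the single-dose screen, limit read from the data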
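Measured by: fluorescence energy transfer, 422 nm excitation, 530/480 nm emission; Assay system: Cerulean-Runt domain; Medium: Tris pH 7.5 buffer with BSA; Measure: loss of energy transfer signal; Controls: 5 µM unlabeled CBFb as full-inhibition high control; Incubation: protein complex preformed 1 h, compound exposure 1 h, room temperature, dark.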
YIC counter: counter-screen for RanGTP-importin-beta inhibitors: YIC FRET probe | Purified YIC probe, intramolecular FRET ratio YFP/CFP | 40% of 1,000 active | shares compounds with RanGTP-Impb inh | IC50, µM;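 active = fitted half-maximal inhibitory concentration no more than tenfold above the top dose tested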
Of the large screens only hits and unclear results are named; the others gave an inactive call (follow-up assays come after a bar, where shown). A selection: hits, their analogues and other compounds. The true share with any hit is near 1.8%.

C=C(C)Cn1c(SCC(=O)O)nnc1-c1ccc(OC)cc1	RanGTP-Impb inh 22 | YIC counter inactive
Cc1cc(N/N=C/c2ccc(O)cc2O)c2ccccc2n1	none (no result: Hck-Nef inh, Runt-SMMHC FRET, Runt-CBFb FRET)
CN(Cc1cnc2nc(N)nc(N)c2n1)c1ccc(C(=O)N[C@@H](CCC(=O)O)C(=O)O)cc1	RanGTP-Impb inh 23 (no result: Hck-Nef inh, Runt-SMMHC FRET, Runt-CBFb FRET) | YIC counter inactive
COc1ccc2c(c1)NC(c1cc(Cl)cc(Cl)c1O)c1cccn1-2 (stereo unspecified)	none (no result: RanGTP-Impb inh)
CC(C)Sc1nsc2nc(=O)c(/C=C3\C=Nc4ccccc43)c(N)n12	RanGTP-Impb inh 33, Runt-SMMHC FRET 59
Cc1ccc(NC(=O)/C(=C/c2cccs2)NC(=O)c2ccco2)c(C)c1	none
O=C(O)c1cn(Cc2cccnc2)c(=O)c2ccccc12	RanGTP-Impb inh 18 | YIC counter inactive
Cc1ccc(C2C(C#N)=C(N)N(c3cccnc3)C3=C2C(=O)CCC3)c(C)c1 (stereo unspecified)	RanGTP-Impb inh 30 | YIC counter inactive
COC(=O)c1cc2c(s1)-c1cc(F)ccc1OC2	none
O=C(/C=C/c1ccc[nH]1)c1ccc(F)cc1	RanGTP-Impb inh 28.1 | YIC counter 24.8
Cc1ccc2nc3c(cc(C(=O)NCc4cccnc4)c(=N)n3C(C)C)c(=O)n2c1	none (no result: RanGTP-Impb inh, Hck-Nef inh)
CC(C)CNC(=S)N(Cc1ccco1)Cc1cc2cc3c(cc2[nH]c1=O)OCCO3	none
O=S(=O)(Cc1ccc(Cl)cc1)N1CCN(Cc2ccc3c(c2)OCO3)CC1	none
CC(=O)c1ccc(S(=O)(=O)N2CCCCC2C(=O)O)cc1 (stereo unspecified)	none
Cc1sc2ncnc(NCc3cccnc3)c2c1C	RanGTP-Impb inh 36.6 | YIC counter inactive
O=C(NCc1nc2ncc(Br)cc2[nH]1)c1ccccc1	none
CCn1c(=O)cc(N2CCCCC2)[nH]c1=O	RanGTP-Impb inh 23 | YIC counter inactive
COC(=O)c1cccnc1NC(=S)NNC(=O)c1ccccc1	RanGTP-Impb inh 26.8 | YIC counter inactive
O=c1[nH]c2cc(Br)cnc2nc1/C=C(\O)c1ccc(F)cc1	RanGTP-Impb inh 17.7 | YIC counter inactive
O=C(CC1C(=O)NCCN1Cc1ccccc1)NCCC1=CCCCC1 (stereo unspecified)	none (no result: Hck-Nef inh, Runt-SMMHC FRET, Runt-CBFb FRET)
CC(C)(O)C#Cc1ccc(CN2CCCC(CNC(=O)c3ccco3)C2)cc1 (stereo unspecified)	none (no result: Hck-Nef inh, Runt-SMMHC FRET, Runt-CBFb FRET)
Cc1ccc(NC(=O)CNC(=O)c2ccc(C)o2)cc1	none (no result: Hck-Nef inh, Runt-SMMHC FRET, Runt-CBFb FRET)
CN(C)S(=O)(=O)c1cccc(NC(=O)CNC2CCCCC2)c1	RanGTP-Impb inh 27.0 | YIC counter inactive
CC1=C(C(=O)OCC2CCCO2)C(c2ccccc2OC(C)C)C2=C(CC(c3ccco3)CC2=O)N1 (stereo unspecified)	RanGTP-Impb inh 28, Runt-SMMHC FRET 103 | YIC counter 6.9
Cc1ccc([N+](=O)[O-])cc1N(CC(=O)Nc1ccc(S(=O)(=O)Nc2cccc(C(F)(F)F)c2)cc1)S(C)(=O)=O	RanGTP-Impb inh inconclusive
O=c1c2ccccc2[nH]c2ccccc12	RanGTP-Impb inh 19.1, Hck-Nef inh 144.1, Runt-SMMHC FRET 82.9, Runt-CBFb FRET 120.1 | YIC counter 49.1
CCCOc1ccccc1C1NC(=O)NC(C)=C1C(=O)OCCOC (stereo unspecified)	none
O=S(=O)(Cc1ccc(Cl)cc1)Nc1ccc2c(c1)OCO2	RanGTP-Impb inh 19 | YIC counter inactive
S=C(NCCCN1CCOCC1)N1CCN(c2ccccc2)CC1	none (no result: Hck-Nef inh, Runt-SMMHC FRET, Runt-CBFb FRET)
Cc1ccc(C)c(Nc2nc3ccc(C)cc3n3cnnc23)c1	none (no result: Hck-Nef inh, Runt-SMMHC FRET, Runt-CBFb FRET)
COc1ccc(-c2nc(NC(=O)c3n[nH]c(=O)c4ccccc34)sc2C)cc1	RanGTP-Impb inh 22 | YIC counter inactive
Cc1cc(C(=O)N2CCc3c([nH]c4ccccc34)C2c2c(F)cccc2Cl)no1 (stereo unspecified)	RanGTP-Impb inh 27 | YIC counter inactive
COCCOC(=O)C1=C(C)NC(=O)NC1c1cccc2ccccc12 (stereo unspecified)	RanGTP-Impb inh 22.0 (no result: Hck-Nef inh, Runt-SMMHC FRET, Runt-CBFb FRET) | YIC counter inactive
COCCNc1cc(C)nc2cc(-c3ccc(C)cc3)nn12	RanGTP-Impb inh 19 | YIC counter 3.8
CCC(=O)Nc1cccc(C2=NN(c3ccccc3)C(c3ccc(OC)cc3)C2)c1 (stereo unspecified)	none (no result: Hck-Nef inh, Runt-SMMHC FRET, Runt-CBFb FRET)
